Bioassay records: PubChem BioAssay, several laboratories
An excerpt weighted towards active compounds, which were near 4.3% of everything screened.
AHR activator – AHR activators, primary screen, cell-based, luminescence, luciferase reporter, human; AHR-responsive luciferase reporter cells; activation, % at 5 µM; actives 2.5% (n = 320,000); in the data active means activation above about 47%;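 further: 0% = vehicle wells and 100% = reference agonist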
Target sequence (P35869 whole entry, looked up): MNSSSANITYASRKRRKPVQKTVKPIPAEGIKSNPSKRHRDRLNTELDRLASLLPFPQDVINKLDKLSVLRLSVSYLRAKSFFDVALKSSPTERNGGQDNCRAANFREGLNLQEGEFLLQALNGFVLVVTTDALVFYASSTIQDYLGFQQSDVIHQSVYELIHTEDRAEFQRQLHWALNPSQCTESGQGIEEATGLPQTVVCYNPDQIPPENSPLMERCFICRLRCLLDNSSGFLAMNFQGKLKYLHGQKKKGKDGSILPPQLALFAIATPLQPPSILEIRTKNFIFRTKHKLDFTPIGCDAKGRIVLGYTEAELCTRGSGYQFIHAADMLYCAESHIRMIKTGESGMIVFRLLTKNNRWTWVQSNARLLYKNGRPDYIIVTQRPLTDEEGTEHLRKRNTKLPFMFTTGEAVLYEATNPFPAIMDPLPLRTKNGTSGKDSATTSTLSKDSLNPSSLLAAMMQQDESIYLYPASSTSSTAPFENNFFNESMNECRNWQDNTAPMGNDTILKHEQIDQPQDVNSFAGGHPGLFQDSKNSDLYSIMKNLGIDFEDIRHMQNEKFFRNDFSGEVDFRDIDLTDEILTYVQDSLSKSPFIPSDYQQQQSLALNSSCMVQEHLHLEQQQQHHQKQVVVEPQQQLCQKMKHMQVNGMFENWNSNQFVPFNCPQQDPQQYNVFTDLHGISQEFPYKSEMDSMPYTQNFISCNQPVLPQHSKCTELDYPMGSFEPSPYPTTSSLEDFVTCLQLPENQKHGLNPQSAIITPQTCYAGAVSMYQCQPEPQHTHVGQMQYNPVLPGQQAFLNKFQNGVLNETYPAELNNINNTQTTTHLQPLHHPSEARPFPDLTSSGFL
Hep lipid drop – inhibitors of hepatocyte lipid droplet formation, primary screen, imaging, high-throughput imaging, BODIPY stain; AML12 mouse hepatocytes, oleate lipid droplets; actives 0.4% (n = 240,000); inhibition, % at 6.5 µM;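 active means lipid droplet intensity inhibited by at least 50%, with more than 500 cells counted; inconclusive means wells with under 300 cells, treated as cytotoxic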
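Material: mouse AML12 hepatocyte cell line, fixed after treatment; Timing: compound with oleate, overnight; Technique: high-content imaging of BODIPY-stained droplets and DAPI nuclei; Probe or stimulus: oleate, 100 µM final; Dosing: compound at 6.5 µM only.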
Yeast superoxide – reduction of superoxide in aged yeast, primary screen, HTS | AID 2690, 2010 | S. cerevisiae aged cells, superoxide DHE fluorescence; active compounds read low | superoxide response (% of plate mean), % at 10 µM | actives 0.18% (n = 330,000);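 active means superoxide response under a set limit, about three screen SD below normal, cut at about 65% in these data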;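 further: yeast aged for seven days with compound at 30 °C before DHE staining; 100% = average MFI of all compound-treated wells on the plate with controls excluded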
SR-BI uptake up – activators of SR-BI mediated DiI-HDL uptake, primary screen, ldlA[mSR-BI] CHO cells, DiI fluorescence; actives 0.096% (n = 320,000); 3 h; 100 = double the neutral-control signal; activation, % at 12.5 µM;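 active means mean replicate activation of at least 60% and every replicate at or above 60%; inconclusive means mean or all-replicate condition met, but not both; inactive means mean below 60% and not all replicates reaching 60%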;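 further: 0% = median plate neutral-control signal and 100% = twice that signal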
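Assay system: CHO ldlA[mSR-BI] cells, LDL receptor-null, SR-BI overexpressing; medium: Ham's F12 with 0.5% BSA, HEPES 25 mM, pH 7.4; also added: DiI-HDL 10 µg/mL; timing: 3 h uptake period with compound, 37 °C; signal: DiI fluorescence, bottom read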
SMARCA2 act – SMARCA2 (BRM) function activators, primary screen, cell-based, luminescence, high throughput. MG213 cells, MMTV-luciferase reporter, dexamethasone, overnight. activation, % at 9.1 µM. actives 1% (n = 370,000); in the data active means activation above about 7.8%;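 further: 0% = vehicle wells and 100% = reference activator wells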
SR-BI HDL uptake – inhibitors of SR-BI mediated HDL lipid uptake, primary screen, ldlA[mSR-BI] cells, fluorescence, single point; Scavenger receptor class B member 1 (Mus musculus), Q61009; ldlA[mSR-BI] CHO cells, DiI-HDL uptake fluorescence, 3 h; inhibition, % at 12.5 µM; actives 0.96% (n = 320,000); AID 488896, 2010;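 active means mean replicate inhibition of at least 70% and a set share of replicates each scoring 70 or more; inconclusive means meets just one of the two criteria; inactive means fails both criteria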;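 further: 0% = median of neutral control wells and 100% = median of positive control wells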
An asterisk follows results filed as active; ? = inconclusive; . = no result shown.

SMILES	AHR activator	Hep lipid drop	Yeast superoxide	SR-BI uptake up	SMARCA2 act	SR-BI HDL uptake
COC(=O)[C@]1(C#N)CC(=O)N(C)[C@@H]1c1ccccc1	.	.	.	.	-5	.
CCC1(C)N=C(c2ccc3c(c2)OCO3)CC(c2ccccc2O)N1 (configuration not stated)	73*	1	91	5	4	-5
Cc1ccc(NC(=O)c2cc([N+](=O)[O-])ccc2N2CCCC2)cc1	30	-46	105	-11	-1	11
COC(=O)C1=C(C)N(C)C(=NCc2ccc(OC)cc2)NC1c1cccc(F)c1 (configuration not stated)	.	.	.	.	-2	.
C[C@H](O)[C@@H]1C(=O)N2CCc3c([nH]c4cccc(-c5ccccc5)c34)[C@@H]2C[C@@H]1N(C)C(=O)Nc1ccccc1	.	.	.	.	-4	.
O=c1c2[nH]c3ccccc3c2ncn1C1CCCCC1	48*	.	90	7	2	-7
CCCc1cc(=O)n2[nH]c(-c3ccccc3)cc2n1	72*	4	98	-23	5	23
COc1ccc(Cn2c(NC(=O)c3ccccc3)nc(Cc3ccccc3)c2Cc2ccccc2)cc1	.	.	.	.	-6	.
CCOc1cccc(NC(=O)C2CC(=O)N(C)C(=Nc3cccc(F)c3)S2)c1 (configuration not stated)	3	.	109	-73	1	73*
CN(C)C(=O)NCCCC#Cc1ccccc1	.	.	.	.	-3	.
CCOC(=O)C(C(=O)OCC)N(C#N)c1nc(OC)nc(N(C)C)n1	-2	-2	93	-14	1	14
COc1ccc(NC(=O)Nc2ccc3c(c2)CC(=O)N([C@H](C)CO)C[C@@H](C)[C@H](CN(C)C(=O)Nc2ccccc2)O3)cc1	0	.	103	-70	-1	70*
C#CCNc1cccc2c1S(=O)(=O)N[C@H](C)CO2	.	.	.	.	-2	.
COc1ccc(CCNC(=O)c2cc([N+](=O)[O-])cc([N+](=O)[O-])c2)cc1OC	.	.	117	-73	-3	73*
O=S(=O)(c1cc2ccccc2s1)n1c(CN2CCOCC2)nc2ccccc21	.	.	.	.	-7	.
COc1ccc(Cl)cc1NC(=O)c1[nH]c(C)c(C(C)=O)c1C	68*	.	110	-9	-5	9
O=C(c1cc([N+](=O)[O-])ccc1N1CCCCC1)N1CCc2ccccc21	3	-6	117	-76	-2	76*
COc1ccccc1CNCC(=O)N1CC(=O)Nc2ccccc21	60*	14	105	0	-1	0
O=C(Nc1ccc2nc3n(c(=O)c2c1)CCCC3)c1ccccc1F	-2	-1	98	-5	2	5
COc1ccc(S[C@]2(C(=O)N3CCCC3)CC(=O)N(C(=O)c3ccccc3)[C@@H]2c2ccc(OC)cc2)cc1	.	.	.	.	-5	.
Cc1noc(C)c1C(=O)Nc1nc(-c2cccs2)cs1	63*	.	107	-8	5	8
C[C@H]1C2CC(OC(=O)Nc3cccc(C(F)(F)F)c3)C(C2)[C@H]2CCCCN21 (some centres not stated)	.	.	.	.	-3	.
COCC#Cc1ccc(CC[C@H]2O[C@H]3CC[C@@H](CO)O[C@H]3C[C@H]2n2cc(C3CC3)nn2)cc1	.	.	.	.	3	.
CCC1CN(C(=O)NCc2ccc(C)cc2)c2cc(C)ccc2O1 (configuration not stated)	.	-2	96	-78	-3	78*
O=C(CCc1nnc(CCCc2ccccc2)o1)NCCc1ccco1	3	2	101	3	7.8*	-3
CCOC(=O)N1CCN(C(=O)C[C@H]2C[C@@]3(C(=O)OC)C(=C[C@H](C(C)C)O[C@@H]3C3CC3)N(Cc3ccc(Cl)cc3Cl)C2=O)CC1	.	.	.	.	-2	.
CCOc1cccc(NC(=O)C2CC(=O)N(C)C(=Nc3ccccc3)S2)c1 (configuration not stated)	5	.	119	-75	-2	75*
CCOc1ncccc1C(=O)Nc1cccc(-c2nnc3n2CCCCC3)c1	47*	-8	105	1	0	-1
CCOc1ccc(C(=O)Nc2cc(C)on2)cc1	8	.	129	-1	3	1
N#Cc1ccccc1NC(=S)NC(=O)c1cccnc1	9	0	101	1	-1	-1
